Bioassay records from PubChem.
The list is not random: actives were taken first. Their share in the collection is about 5.8%.
Pf Dd2 growth – P. falciparum Dd2 growth inhibitors, primary screen, SYBR Green fluorescence, single dose replicates. AID 1159554, 2015. activity change, % at 10 µM. actives 2.3% (n = 94,000). 72 h; hits give low values; in the data active = activity change below about -80%; inconclusive = no clear call, values can overlap the other calls
KDM4C inh – inhibitors of GASC-1 (KDM4C) histone demethylase, primary screen, biochemical, single concentration HTS | GST-KDM4C 2-372, H3K9me3 peptide, LANCE TR-FRET | inhibition, % at 12.5 µM | actives 0.15% (n = 96,000) | AID 720574, 2013;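 active = mean replicate inhibition above about 25%, with at least 55% of replicates also reaching it, limit read from the data, passing the limit was not always enough; inconclusive = only one of those two conditions met; inactive = neither condition met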
Target sequence (Q9H3R0 2-372 limits assumed): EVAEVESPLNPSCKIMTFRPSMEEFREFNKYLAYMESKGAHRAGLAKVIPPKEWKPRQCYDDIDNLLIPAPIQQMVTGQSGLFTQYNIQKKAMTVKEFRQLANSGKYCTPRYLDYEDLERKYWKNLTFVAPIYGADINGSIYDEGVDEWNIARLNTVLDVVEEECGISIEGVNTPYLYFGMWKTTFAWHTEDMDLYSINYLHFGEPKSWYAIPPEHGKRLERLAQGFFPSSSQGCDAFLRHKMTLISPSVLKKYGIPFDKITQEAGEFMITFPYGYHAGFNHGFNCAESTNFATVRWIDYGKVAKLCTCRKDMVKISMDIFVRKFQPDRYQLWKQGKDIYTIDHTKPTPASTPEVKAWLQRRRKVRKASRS
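Material: N-terminal GST-fused human GASC-1 (KDM4C) fragment, residues 2-372. Input: 10 nM enzyme. Incubation: enzyme reaction 30 min, then detection 60 min, both room temperature. Doses: one test concentration per compound. Read-out basis: inhibition from TR-FRET ratio decrease. Detection: LANCE TR-FRET, excitation 340 nm, emissions 618 and 671 nm.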
T cruzi growth-1 – T. cruzi intracellular proliferation inhibitors, primary screen, cell-based, beta-gal Tulahuen parasites, NIH3T3 host, luminescence | T. cruzi beta-gal in NIH3T3, GalScreen luminescence, 90 h | AID 624255, 2012 | inhibition, % at 8.34 µM | actives 5.9% (n = 77,000);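 active = mean inhibition above about 93%, with at least 55% of replicates each passing it, limit read from the data, passing the limit was not always enough; inconclusive = only one of those two conditions holds; inactive = neither condition holds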
IDH1 R132H inh – inhibitors of IDH1 R132H reductase, primary screen, biochemical, plate reader, single point; Isocitrate dehydrogenase [NADP] cytoplasmic (Homo sapiens), O75874; diaphorase/resazurin fluorescence, 60 min; actives 0.18% (n = 70,000); inhibition, % at 10 µM; in the data active = inhibition above about 34%; inconclusive = no clear call, values can overlap the other calls; inactive = below about 11%;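 also: 0% = DMSO and 100% = no enzyme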
T cruzi growth-2 – T. cruzi intracellular proliferation inhibitors, confirmation, cell-based, NIH3T3 host, beta-gal parasite, luminescence, cherry-pick; actives 72% (n = 5,600); inhibition, % at 8.35 µM; shares compounds with T cruzi growth-1; T. cruzi beta-gal in NIH3T3, GalScreen luminescence, 90 h;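 active = mean replicate inhibition above about 95% and at least 55% of replicates individually reaching it, limit read from the data; inconclusive = only one of the two criteria is met; inactive = neither criterion is met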
T cruzi growth-3 – inhibitors of intracellular T. cruzi replication, confirmation, NIH3T3 host cells, beta-gal parasites, cherry-pick, set 2; actives 21% (n = 5,600); shares compounds with T cruzi growth-1; AID 651740, 2012; inhibition, % at 2.09 µM; T. cruzi beta-gal in NIH3T3, GalScreen luminescence, 90 h;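 active = mean inhibition above about 95%, with at least 55% of replicates also reaching it, limit read from the data; inconclusive = meets just one of the two conditions; inactive = meets neither condition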;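 also: plate controls were neutral control median for no effect and positive control median for full effect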
3T3 cytotox – cytotoxicity in mouse NIH/3T3 fibroblasts, confirmation, cytotoxicity control for T. cruzi proliferation inhibitor project, cell-based, cherry-pick, single point; shares compounds with T cruzi growth-1; NIH/3T3 viability, CellTiter-Glo ATP luminescence, 90 h; cytotoxicity (signal decrease), % at 8.35 µM; actives 14% (n = 5,600); AID 651742, 2012;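 active = mean signal decrease across replicates above about 35% based on untreated-well scatter, with enough replicates individually passing, limit read from the data; inconclusive = no rule stated though some were filed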;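 also: 0% = median of neutral control wells and 100% = median of positive control wells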
NIH3T3 tox 2 – NIH/3T3 fibroblast cytotoxicity, confirmation, cytotoxicity control, cell-based, cherry-pick, single point, set 2. inhibition, % at 24.9 µM. shares compounds with T cruzi growth-1. actives 56% (n = 5,600). NIH/3T3 viability, CellTiter-Glo ATP luminescence, 90 h;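 active = mean loss of cell viability signal at or above a set limit, and enough replicates individually reaching it; inconclusive = meets only the mean limit or only the replicate share; inactive = meets neither condition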;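 also: 0% = median of neutral control wells and 100% = median of positive control wells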
The depositor's hits bear a star; ? = inconclusive; . = no result given.

SMILES	Pf Dd2 growth	KDM4C inh	T cruzi growth-1	IDH1 R132H inh	T cruzi growth-2	T cruzi growth-3	3T3 cytotox	NIH3T3 tox 2
Cn1c(-c2cc(Br)cs2)nc(=O)c2cc(Cl)ccc21	.	.	.	0	.	.	.	.
COc1ccc(NC(=O)N(C)C[C@@H]2OCCCC[C@@H](C)Oc3ccc(NC(=O)Nc4ccc(C(F)(F)F)cc4)cc3C(=O)N([C@H](C)CO)C[C@H]2C)cc1	15	-2	28	1	.	.	.	.
C[C@@H]1CN([C@H](C)CO)C(=O)c2cc(NC(=O)Nc3cccc4ccccc34)ccc2O[C@@H](C)CCCCO[C@H]1CN(C)C(=O)C1CCCCC1	-66	-2	?	.	104*	106*	15	24
Cc1ccccc1S(=O)(=O)N1CCCCN2[C@H](C1)[C@H](c1ccc(-c3cncnc3)cc1)[C@@H]2CO	-1	0	102*	.	100*	19	12	24
CC(C)CC#Cc1ccc2c(c1)O[C@@H](CN(C)S(=O)(=O)c1cccc(F)c1)[C@@H](C)CN([C@H](C)CO)S2(=O)=O	-4	-1	120*	0	90	100*	18	57*
C[C@@H]1CN([C@@H](C)CO)S(=O)(=O)c2ccc(C#CC3CC3)cc2O[C@H]1CN(C)C(=O)Nc1cc(F)ccc1F	-37	0	104*	.	106*	71	38*	33*
COc1ccc(-c2cnc3c(c2)C(=O)N([C@H](C)CO)C[C@H](C)[C@@H](CN(C)C(=O)CN(C)C)O3)cc1	-7	17	105*	4	36	3	23	2
CN1c2ccc(-c3cccc(C#N)c3)cc2[C@@H]2[C@@H](CCN2S(=O)(=O)c2ccccc2)[C@H]1CO	-5	1	97*	.	98*	109*	52*	76*
COc1cccc(-c2ccc3c(c2)O[C@@H](CN(C)C(=O)C2CCCCC2)[C@H](C)CN([C@H](C)CO)S3(=O)=O)c1	-69	0	105*	.	96*	36	29	91*
O=S(=O)(c1ccc(F)cc1)N1C[C@H]2[C@@H](c3ccccc31)[C@H](CO)N2Cc1ccccc1Cl	-69	-5	108*	.	102*	94	26	38*
C[C@H](CO)N1C[C@H](C)[C@@H](CN(C)C)Oc2cc(-c3ccncc3)ccc2S1(=O)=O	-3	-1	106*	1	89	24	13	?
CC1(C)CC(O)CC2(C)OC(=O)C=C12 (stereo unspecified)	.	.	.	0	.	.	.	.
